iPSC survival up = enhancers of human iPSC single-cell survival. hiPSC single-cell survival, ATPlite luminescence; 100% = ROCK inhibitor wells, 0% = DMSO. survival enhancement, % at 20 µM. 360,000 compounds, 0.044% hits; in the data active means survival enhancement above about 18%;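 further: cells exposed to compounds for 16 hours before the ATP read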
CRFBP-R2 block = blocks CRF-induced signaling of the CRF-BP/CRF-R2 complex | HEK293 CRF-R2/CRF-BP, CRF-induced calcium fluorescence | 350,000 compounds, 0.59% hits | AID 588475 | inhibition, % at 11.8 µM;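 active means inhibition of the ligand-induced calcium signal above about 50% at the single tested concentration, limit read from the data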
UCH37 DUB inh = human UCH37 deubiquitinating enzyme inhibition. inhibition, % (no concentration beside the values). 330,000 compounds, 0.33% hits. purified proteasome/UCH37, Ub-AMC cleavage fluorescence;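 active means mean inhibition over replicate wells above about 20%, limit read from the data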;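 further: 0% = compound-free wells with enzyme and 100% = wells lacking proteasome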
Target sequence (Q9Y5K5 whole entry, looked up): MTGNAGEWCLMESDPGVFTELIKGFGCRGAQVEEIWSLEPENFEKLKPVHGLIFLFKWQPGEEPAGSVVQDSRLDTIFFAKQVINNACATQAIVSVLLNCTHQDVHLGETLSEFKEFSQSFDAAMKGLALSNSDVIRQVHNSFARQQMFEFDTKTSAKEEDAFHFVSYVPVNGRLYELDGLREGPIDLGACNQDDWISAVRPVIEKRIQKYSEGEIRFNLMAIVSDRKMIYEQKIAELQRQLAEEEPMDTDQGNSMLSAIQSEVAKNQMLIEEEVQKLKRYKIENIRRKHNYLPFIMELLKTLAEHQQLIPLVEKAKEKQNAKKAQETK
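Signal – fluorescence, ex 355 nm, em 460 nm · System – Proteasome-bound UCH37 · Input – 0.15 nM proteasome as dispensed · Timing – 30 min preincubation with enzyme, 25 min cleavage at room temperature · Read-out basis – percent inhibition of cleavage signal versus uninhibited and no-proteasome wells · Medium – Tris-HCl pH 7.4 with ATP-MgCl2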
CRFBP-R2 agonist = CRF-BP/CRF-R2 complex agonism | HEK293 CRF-R2/CRF-BP, calcium dye fluorescence (FLIPR); percent of saturating CRF peptide response | activation, % at 13.2 µM | 350,000 compounds, 0.46% hits;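 active means activation of at least 50%, plus an integration ratio under a set limit after plate pattern correction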;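 further: plate controls were neutral control wells without compound for no effect and CRF at EC100 for full effect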
Cardio protect = myocardial damage modulation in H9c2 cells. AID 588492. protection from H2O2 cell death, % at 20 µM. H9c2 cardiomyocytes, H2O2 injury protection, ATPLite, 2 h. 360,000 compounds, 0.63% hits;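 active means compounds giving at least 50% protection of heart cells from peroxide-induced death in the single-dose screen, raw or plate-pattern-corrected value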;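 further: 0% = DMSO wells with peroxide and 100% = DMSO wells without peroxide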
beta cell repl = induces beta-cell replication in MIN6 cells; 330,000 compounds, 0.29% hits; MIN6 cells proliferation, ATPlite luminescence, 48 h; cells starved in 0.2% serum; 100% = growth in 10% serum; proliferation, % at 10 µM;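 active means compounds whose signal lies at least 3.5 SD above the mean of all wells on their plate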;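 further: 0% = DMSO-treated cells in low-serum medium and 100% = 10% serum control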
Active calls of the source: *; i = inactive; . = no result given; ! = not active in a repeat. Compounds with a hit are over-represented: about 2.1% of the library has one in this group of screens.

SMILES	iPSC survival up	CRFBP-R2 block	UCH37 DUB inh	CRFBP-R2 agonist	Cardio protect	beta cell repl
CS(=O)(=O)N1CCc2cc(S(=O)(=O)N3CCN(Cc4ccc5c(c4)OCO5)CC3)ccc21	1.4	56.6*	-3.5	-3.1	-3.8	-2.7
O=C(CCc1nc2ccccc2c(=O)[nH]1)OCC(=O)N1CCc2ccccc21	-0.3	4.3	1.1	-1.0	56.9*	-2.8
O=c1c2c3c(sc2ncn1N=Cc1cccnc1)CCCC3	.	.	4.4	.	.	.
Cc1ccccc1Cn1cccc1/C=C1/C(=N)N2C=CSC2=NC1=O	-3.6	55.5*	-7.9	-0.7	2.9	-3.0
Cc1cc(=O)oc2cc(OCC(=O)N3CCN(C(=O)C4COc5ccccc5O4)CC3)c(Cl)cc12 (stereo unspecified)	0.6	-9.7	-30.2	1.1	57.7*	-1.7
COc1ccc(NC(=O)/C(Cl)=C(/Cl)S(=O)(=O)Cc2ccc(C)cc2)cn1	22.9*	-23.7	9.2	5.8	-39.2	.
COc1cccc(-c2c(C(=O)NN=C(C)c3cccs3)nnn2-c2nonc2N)c1	.	.	3.5	.	.	.
O=C(N/N=C\c1c(O)ccc2ccccc12)c1ccc(S(=O)(=O)N2CCCCC2)cc1	-0.9	-326.0	.	203.4*	21.8	-5.1
O=C(CCc1ccccc1)NNC(=S)NC(=O)c1ccc(Cl)cc1	.	12.9	-0.2	99.1*	.	-3.7
CC(C)N(C(=O)[C@H]1C[C@H](CC(=O)NCc2ccco2)C(=O)N2CCc3c([nH]c4cc(CCC(=O)N(C)C)ccc34)[C@]12C)C(C)C	-0.8	59.7*	3.1	-3.4	7.1	.
Cc1cccc(C(=O)NC(=S)Nc2ccccc2C(=O)O)c1	2.3	-9.9	-0.1	-2.2	0.0	3.6
CC(C)c1cc(N2CCC(=O)NC2=O)cc(C(=O)O)c1O	-0.6	52.0*	-21.7	0.3	3.9	0.0
CSc1ccc(NN=C(C#N)S(=O)(=O)C(C)(C)C)cc1	.	.	11.0	.	.	.
CCOc1ccc(C=NNc2nncc(-c3ccccc3)n2)cc1OC	.	.	2.7	.	.	.
COC(=O)Nc1c(-c2ccccc2)nc2ccc(Cl)cn12	-0.6	-7.5	-26.4	2.8	2.1	-1.2
O=[N+]([O-])c1ccccc1C=NNc1nccs1	.	.	6.1	.	.	.
COC(=O)NN=Cc1cn(CCOc2ccc(OC)cc2)c2ccccc12	.	.	2.7	.	.	.
CCc1ccc(S(=O)(=O)NCC2(N3CCOCC3)CCCCC2)cc1	-0.4	-21.7	4.3	53.7*	-2.0	6.2
CN(C)c1c([N+](=O)[O-])ncn1C	2.5	53.7*	5.4	0.3	1.5	-1.8
Cc1cc(=O)[nH]c(NN=Cc2cccc([N+](=O)[O-])c2)n1	.	.	5.3	.	.	.
Cc1ccc(N2CC(C(=O)NCc3n[nH]c(=O)c4ccccc34)CC2=O)cc1C (stereo unspecified)	-0.1	-2.6	-5.2	0.8	72.0*	-2.2
COc1ccccc1C(=O)NN=C(C)c1ccc(NC(=O)Cc2ccccc2)cc1	.	.	i	.	.	.
COc1cc(C(=O)N2CCN(C(=O)COc3ccc4ccccc4c3)CC2)cc(OC)c1OC	-1.2	-2.2	27.7*	-1.5	-16.0	-3.1
CCCN(C(=O)c1cc(Cl)nc2ccccc12)C1CCS(=O)(=O)C1 (stereo unspecified)	-0.4	75.1*	0.4	-1.5	-0.3	-1.5
CCN(CC)S(=O)(=O)c1cccc(-c2n[nH]c(=S)n2N=Cc2ccc(C(=O)OC)cc2)c1	.	.	-1.3	.	.	.
SMILES	iPSC survival up	CRFBP-R2 block	UCH37 DUB inh	CRFBP-R2 agonist	Cardio protect	beta cell repl
O=C(NN=Cc1ccc(Br)cc1)c1ccc(Br)o1	.	.	2.3	.	.	.
Cc1cc(C(F)(F)F)nn1CC(=O)N(C)c1ccccc1	0.8	-4.0	0.0	-0.1	-10.4	0.2
COc1ccccc1NS(=O)(=O)c1cc(NC(=O)CCc2nc3ccccc3c(=O)[nH]2)ccc1C	-0.2	0.7	-0.2	-0.1	94.3*	-3.6
Clc1ccccc1OCc1nc(-c2ccc(Br)o2)no1	2.5	14.0	5.2	3.9	-16.9	-1.2
CC(=O)N1CCN(c2ccccc2NC(=O)COc2ccc(Br)cc2)CC1	-1.6	-28.3	6.5	-0.8	2.2	1.4
CCn1c(=O)c(C(=O)NCc2ccccc2Cl)c(O)c2ccccc21	0.5	-22.0	0.4	5.7	41.1	-0.4
O=C(CSc1nc2nn(-c3ccccc3)c(=O)c-2c2n1CCCCC2)c1ccc(O)c(O)c1	0.2	16.0	5.3	-1.9	99.8*	-6.8
COc1ccc2c(CCNC(=O)c3ccc([N+](=O)[O-])cc3)c[nH]c2c1	0.4	12.0	27.1*	-1.1	16.5	-2.1
COc1ccc(C(=O)NC(=S)NNC(=O)c2ccccc2C)cc1	1.2	31.3	2.2	116.1*	0.9	-1.9
CCc1ccc(N=C2NC(=O)/C(=C/c3cc(OC)c(O)c(OC)c3)S2)cc1	-0.5	-24.5	3.1	5.4	38.8	-4.0
O=C(COc1ccc(Br)cc1)Nc1ccccc1N1CCCC1	-2.6	-15.1	27.8*	-0.6	-10.6	-2.0
COc1ccc(OC)c(C=Nn2c(COc3ccccc3)n[nH]c2=S)c1	.	.	-25.4	.	.	.
CC1(NC(=O)CCc2nc3ccccc3c(=O)[nH]2)CCS(=O)(=O)C1 (stereo unspecified)	0.7	-3.4	-1.2	0.4	50.8*	-1.9
S=C1SCN(Cc2cccnc2)CN1Cc1cccnc1	0.1	-107.1	.	101.2*	-3.1	-2.0
CC(NC(=O)c1ccccc1)C(=O)NN=Cc1ccco1 (stereo unspecified)	.	.	2.1	.	.	.
CN1C(=O)/C(=C2/C=Cc3ccccc3N2CCCS(=O)(=O)O)SC1=S	-1.8	1.5	23.5*	-1.8	-3.4	-1.7
O=C1CSC(c2nn(-c3ccccc3)cc2-c2cc3ccccc3oc2=O)N1Cc1ccco1 (stereo unspecified)	-1.2	83.5*	-123.8	3.5	19.9	-2.5
Clc1nssc1=Nc1ccccc1	-0.8	12.0	1.9	-0.3	-4.4	.
Cc1c(Cc2ccccc2)sc(N=Cc2ccc3ccccc3c2)c1C(N)=O	.	.	-106.2	.	.	.
CC(C)CC1Nc2ncnc(N3CCN(c4ccccc4)CC3)c2N(Cc2ccccc2)C1=O (stereo unspecified)	22.6*!	-5.0	2.2	0.6	-3.3	-8.2
O=C1NCCCC1C(=O)NN=Cc1ccccc1O (stereo unspecified)	.	.	-10.2	.	.	.
Cc1ccccc1-c1n[nH]c(=S)n1/N=C/c1c(C)nn(-c2ccccc2)c1C	2.4	71.3*	.	-0.6	-7.2	0.3
COc1cc(C=NNC(=O)COc2ccc(-n3cnnn3)cc2)ccc1OCC(N)=O	.	.	4.3	.	.	.
CCc1ccc(C=NNC(=O)c2c[nH]c3ccccc23)s1	.	.	5.5	.	.	.
Cc1cc(-c2cccs2)c2c(N)c(C(=O)c3ccc4c(c3)OCO4)sc2n1	-0.7	-197.4	-17.4	109.1*	-2.3	0.0
CCOC(=O)C1=C(N)n2c(sc(=Cc3cccnc3)c2=O)=C(C#N)C1c1cccnc1 (stereo unspecified)	.	.	6.0	.	.	.

Bioassay records as filed in PubChem.
